Key:
[1] = molecular target: T1, Cystic fibrosis transmembrane conductance regulator (Homo sapiens, UniProt P13569); assay: Percent activation of wild type CFTR dependent efflux was determined by measuring the rate of iodide [125I]- efflux from transfected CHO cells; assay type: functional, cell-based; parameters: concentration or dose not given beside the values
Outline: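 CHO cells stably expressing wild-type CFTR (MEM, 7% FBS, 100 μM methotrexate), grown in 24-well plates. Loaded 30 min at 37 °C in efflux buffer (NaCl/KCl/MgCl2/glucose/HEPES, pH 7.4) with 1 μM KI and 125I; medium sampled every 1 min up to 11 min, drug after four baseline aliquots, compounds at 250 μM. Peak efflux rate expressed relative to 5 μM forskolin (=100%); mean ± SEM, n experiments.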
Target sequence in this assay (P13569 whole entry, looked up): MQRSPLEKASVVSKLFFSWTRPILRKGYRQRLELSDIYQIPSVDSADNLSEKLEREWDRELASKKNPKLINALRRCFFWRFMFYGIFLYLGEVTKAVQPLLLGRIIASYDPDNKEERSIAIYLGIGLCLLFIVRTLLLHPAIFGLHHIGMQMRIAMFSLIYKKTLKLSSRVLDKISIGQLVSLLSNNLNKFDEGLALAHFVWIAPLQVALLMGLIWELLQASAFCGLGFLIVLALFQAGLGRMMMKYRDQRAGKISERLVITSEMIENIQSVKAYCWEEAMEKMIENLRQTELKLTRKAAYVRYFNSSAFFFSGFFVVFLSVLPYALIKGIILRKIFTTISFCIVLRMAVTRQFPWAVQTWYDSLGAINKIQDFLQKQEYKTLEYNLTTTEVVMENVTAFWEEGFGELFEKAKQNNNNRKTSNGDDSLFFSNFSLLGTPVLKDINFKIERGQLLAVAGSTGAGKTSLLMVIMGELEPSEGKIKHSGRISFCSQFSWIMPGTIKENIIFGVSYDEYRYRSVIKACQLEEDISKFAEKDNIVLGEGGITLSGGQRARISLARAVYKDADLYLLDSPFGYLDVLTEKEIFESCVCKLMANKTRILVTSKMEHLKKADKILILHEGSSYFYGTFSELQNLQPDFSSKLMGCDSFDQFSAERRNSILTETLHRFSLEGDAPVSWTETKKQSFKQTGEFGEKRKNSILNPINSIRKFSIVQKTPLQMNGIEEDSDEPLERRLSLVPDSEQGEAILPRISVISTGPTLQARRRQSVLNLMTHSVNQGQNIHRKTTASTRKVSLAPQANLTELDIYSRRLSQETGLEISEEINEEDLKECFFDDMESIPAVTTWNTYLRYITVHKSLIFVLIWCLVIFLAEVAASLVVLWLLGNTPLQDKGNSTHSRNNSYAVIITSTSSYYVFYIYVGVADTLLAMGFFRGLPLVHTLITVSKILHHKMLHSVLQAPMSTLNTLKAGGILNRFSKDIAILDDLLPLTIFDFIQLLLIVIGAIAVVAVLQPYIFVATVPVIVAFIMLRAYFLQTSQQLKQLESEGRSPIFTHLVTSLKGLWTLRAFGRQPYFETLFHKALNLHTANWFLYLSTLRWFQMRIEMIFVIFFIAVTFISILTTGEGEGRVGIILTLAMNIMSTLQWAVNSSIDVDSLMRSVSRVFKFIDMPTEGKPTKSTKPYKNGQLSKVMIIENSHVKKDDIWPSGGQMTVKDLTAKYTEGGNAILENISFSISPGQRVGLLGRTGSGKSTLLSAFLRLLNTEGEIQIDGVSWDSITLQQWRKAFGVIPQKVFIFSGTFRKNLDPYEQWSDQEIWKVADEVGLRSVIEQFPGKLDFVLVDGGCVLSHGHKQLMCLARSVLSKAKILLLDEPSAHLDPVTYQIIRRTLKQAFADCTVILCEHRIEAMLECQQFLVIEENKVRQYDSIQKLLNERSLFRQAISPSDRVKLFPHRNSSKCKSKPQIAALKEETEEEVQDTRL

[2] = molecular target: Cystic fibrosis transmembrane conductance regulator (Homo sapiens, UniProt P13569, G551D); assay: Half-Maximal effective concentration of compound required to stimulate of G551D-CFTR activity in the presence of 10 uM Fsk; assay type: functional
Chain of Cystic fibrosis transmembrane conductance regulator (Homo sapiens, UniProt P13569, G551D) (P13569 whole entry G551D): as the sequence (P13569 whole entry, looked up) above, with G551D counted along it
Outline: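 G551D-CFTR stably expressed in CHO cells. The ¹²⁵I efflux assay was run on a robot: cells were loaded for 30 min at 37 °C in HEPES buffer pH 7.4 containing 1 μM KI and 1 μCi/mL ¹²⁵I, and efflux was sampled each minute for up to 11 min (4 baseline samples). Cells were exposed to 10 μM Fsk, then to increasing compound concentrations. EC50 came from %-of-maximal-effect curves, n = 6, mean ± SEM.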

[3] = molecular target: T1, Cystic fibrosis transmembrane conductance regulator; assay: Half-Maximal effective concentration of compound required to stimulate of wild type-CFTR activity in the presence of 1 uM Fsk
Target sequence in this assay (P13569 whole entry): as the sequence (P13569 whole entry, looked up) above

Row | SMILES | Activation [1] [%] | EC50 [2] [µM] | EC50 [3] [µM]
1 | Nc1cc2cccc[n+]2c2cccc(Cl)c12 | < 5 |  | 
2 | Nc1cc2[n+](c3c(Cl)cccc13)CCc1c-2[nH]c2ccccc12 | 46 |  | 
3 | Oc1cc2cccc[n+]2c2cc(F)ccc12 | 16 |  | 
4 | CCOC(=O)c1c(O)c2c(F)cccc2[n+]2ccccc12 | 8 |  | 
5 | CCOC(=O)c1c(O)c2cccc(F)c2[n+]2ccccc12 | 37 | 95 | 70.5
6 | CCCCc1c(O)c2c(Cl)cccc2[n+]2ccccc12 | 33 | 0.75 | 1.7
7 | CCCc1c(O)c2cccc(Cl)c2[n+]2ccccc12 | 32 | 48 | 54.2
8 | Oc1c(-c2ccccc2)c2cccc[n+]2c2c(Cl)cccc12 | 6 |  | 
9 | Oc1cc2cccc[n+]2c2cccc(F)c12 | < 5 |  | 
10 | CCOC(=O)c1c(O)c2ccc(F)cc2[n+]2ccccc12 | 6 |  | 
11 | Oc1cc2cccc[n+]2c2c(Cl)cccc12 | 24 | > 200 | 141
12 | Oc1cc2cccc[n+]2c2cccc(Cl)c12 | 20 | > 200 | 146
13 | Oc1cc2cccc[n+]2c2ccc(Cl)cc12 | 18 |  | 
14 | C=C[C@@]1(C)CC(=O)[C@]2(O)[C@@]3(C)[C@@H](O)CCC(C)(C)[C@@H]3[C@H](O)[C@H](OC(C)=O)[C@@]2(C)O1 | 100 |  | 
15 | CCCCc1c(O)c2cccc(Cl)c2[n+]2ccccc12 | 45 | 34 | 23.5
16 | Nc1cc2[n+](c3cccc(Cl)c13)CCc1c-2[nH]c2ccccc12 | 30 |  | 
17 | Cc1c(O)c2cccc(Cl)c2[n+]2ccccc12 | 19 |  | 
18 | Oc1cc2cccc[n+]2c2ccc(F)cc12 | 11 |  | 
19 | Oc1cc2cccc[n+]2c2c(F)cccc12 | < 5 |  | 
20 | Nc1cc2[n+](c3ccc(Cl)cc13)CCc1c-2[nH]c2ccccc12 | 6 |  | 
21 | CCOC(=O)c1c(O)c2cc(F)ccc2[n+]2ccccc12 | < 5 |  | 
22 | CCCCCc1c(O)c2cccc(Cl)c2[n+]2ccccc12 | 38 | 20 | 21
23 | Oc1c2c3c(ccc[n+]3c3cccc(F)c13)CC2 | < 5 |  | 
24 | Oc1cc2cccc[n+]2c2cc(Cl)ccc12 | < 5 |  | 
25 | Nc1cc2cccc[n+]2c2c(Cl)cccc12 | < 5 |  | 
26 | CC(C)Cc1c(O)c2cccc(Cl)c2[n+]2ccccc12 | 26 | 32 | 26

From ChEMBL document CHEMBL1148470, “Synthesis, SAR, crystal structure, and biological evaluation of benzoquinoliziniums as activators of wild-type and mutant cystic fibrosis transmembrane conductance regulator channels” (J Med Chem, 2004)
